Laboratory results from ChEMBL document CHEMBL4196022, “Alkynyl-containing phenylthiazoles: Systemically active antibacterial agents effective against methicillin-resistant Staphylococcus aureus (MRSA)” (Eur J Med Chem, 2018).
Converted amounts (≈) assume the structure as drawn. The source made the active and inactive calls. No cut-off for these calls is given here.

Tests used:
Staphylococcus aureus [1] = test: Antibacterial activity against methicillin-resistant Staphylococcus aureus USA300 infected in Caenorhabditis elegans AU37 assessed as reduction in bacterial burden at 20 ug/ml after 18 hrs relative to control; format: functional; parameters: scale not given: the % may be the effect or the level left
In short: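 L4-stage C. elegans AU37 infected on USA300 lawns for 6 h and washed with M9 buffer. 25–30 worms per well exposed to 20 μg/mL for 18 h, in triplicate. Worms then lysed and plated on TSA with 5 μg/mL nalidixic acid for 17 h at 37 °C. CFU per worm expressed as % reduction versus PBS.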

Mus musculus = test: Induction of inflammation in Balb/c mouse infected with methicillin-resistant Staphylococcus aureus USA300 assessed as redness around wounded skin area at 2% administered topically twice daily for 5 consecutive days measured 12 hrs post last dose relative to control; format: organism-based; conditions: in vivo, topical_or_ocular
In short: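 Female Balb/c mice, 8 weeks old, n=5 per group. Intradermal injection of 40 μL of 1.32×10^9 CFU/mL USA300; a wound formed by ~66 h. Treated topically with a 2% suspension in petroleum jelly twice daily for 5 days; the vehicle group served as control. Wounds excised 12 h after the last dose, homogenized in PBS and plated on mannitol salt agar; sites also observed for redness and swelling.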

[2] = Induction of proton motive force collapse in Escherichia coli inverted membrane vesicle in presence of succinate/O2-driven PMF generation system by ACMA-based fluorescence assay; format: functional, cell membranes
In short: (§1)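 E. coli inverted membrane vesicles had proton motive force generated either by ATP or by succinate/O2. PMF collapse was followed as a dose response to give EC50, with CCCP as the reference uncoupler.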

Staphylococcus aureus [3] = test: Ratio of MBC to MIC for vancomycin-resistant Staphylococcus aureus VRS10; format: functional
In short: (§2)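 MBC/MIC ratio. […] MBC by plating no-growth wells onto tryptic soy agar at 37 °C for at least 18 h; taken as the concentration giving 99.9% growth inhibition.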

[4] = Induction of proton motive force collapse in Escherichia coli inverted membrane vesicle in presence of ATP-driven PMF generation system by ACMA-based fluorescence assay; format: functional, cell membranes; in short: as §1
Staphylococcus aureus [5] = test: Potency index, ratio of vancomycin MIC to compound MIC for antibacterial activity against vancomycin-resistant Staphylococcus aureus VRS11a; format: functional
[6] = Half life in human liver microsomes at 0.1 uM preincubated for 5 mins followed by NDAPH addition measured up to 60 mins by HPLC-MS/MS analysis; conditions: 1 h
[7] = Selectivity index, ratio of toxic concentration for human HRT18 cells to MIC for methicillin-resistant Staphylococcus aureus; format: toxicity; conditions: read-out: Selectivity Index
Staphylococcus aureus [8] = test: Bactericidal activity against methicillin resistant vancomycin-resistant Staphylococcus aureus VRS11a up to 18 hrs by broth microdilution assay; format: functional; conditions: read-out: MBC99.9
Staphylococcus aureus [9] = test: Antibacterial activity against methicillin-resistant Staphylococcus aureus USA300 in neutropenic Balb/c mouse thigh infection model assessed as reduction in bacterial burden in thigh at 20 mg/kg, ip administered twice at 2 and 12 hrs post infection and measured at 24 hrs post infection relative to control; format: functional; parameters: scale not given: the % may be the effect or the level left
In short: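 Female BALB/c mice, 6–8 weeks old, n=5, made neutropenic with i.p. cyclophosphamide 150 and 100 mg/kg on days −4 and −1. Right thigh injected with 100 μL of 5.35×10^7 CFU/mL USA300. […] Thighs harvested at 24 h and counted as CFU/g on mannitol salt agar.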

Staphylococcus aureus [10] = test: Bactericidal activity against methicillin-resistant Staphylococcus aureus NRS107 up to 18 hrs by broth microdilution assay; format: functional; conditions: NRS107, 18 h, read-out: MBC99.9
HRT-18 cell line = test: Cytotoxicity against human HRT18 cells assessed as reduction in cell viability up to 32 ug/ml after 2 hrs by MTS assay; format: cell-based; conditions: hrt-18, 2 h
[11] = Efflux ratio of apparent permeability in human Caco2 cells at 10 uM after 60 mins by LC-MS/MS analysis; format: ADME, cell-based; conditions: caco-2, 1 h
In short: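 Caco-2 monolayers were seeded at 1 × 10^5 cells/cm2 and differentiated for three weeks. Test article was at 10 μM (1% DMSO) in HBSS-MES pH 6.5 or HBSS-HEPES pH 7.4 and added to the donor side. Incubation ran 60 min (A→B) or 40 min (B→A), and receiver buffer was analysed by LC/MS/MS. Lucifer yellow and fluorescein checked monolayer integrity. Efflux ratio = Papp(B→A)/Papp(A→B).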

Staphylococcus aureus [12] = test: Ratio of MBC to MIC for methicillin-resistant Staphylococcus aureus NRS119; format: functional; in short: as §2
Staphylococcus aureus [13] = test: Bactericidal activity against methicillin resistant vancomycin-resistant Staphylococcus aureus VRS10 up to 18 hrs by broth microdilution assay; format: functional; conditions: VRS10, 18 h, read-out: MBC99.9
Staphylococcus aureus [14] = test: Potency index, ratio of vancomycin MIC to compound MIC for antibacterial activity against vancomycin-resistant Staphylococcus aureus VRS12; format: functional
Staphylococcus aureus [15] = test: Ratio of MBC to MIC for methicillin-resistant Staphylococcus aureus USA300; format: functional; in short: as §2
Staphylococcus aureus [16] = test: Ratio of MBC to MIC for methicillin-resistant Staphylococcus aureus NRS107; format: functional; in short: as §2
Staphylococcus aureus [17] = test: Potency index, ratio of vancomycin MIC to compound MIC for antibacterial activity against vancomycin-resistant Staphylococcus aureus VRS10; format: functional
Staphylococcus aureus [18] = test: Bactericidal activity against methicillin resistant vancomycin-resistant Staphylococcus aureus VRS12 up to 18 hrs by broth microdilution assay; format: functional; conditions: VRS12, 18 h, read-out: MBC99.9
In short: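 MBC set up from the MIC plates. Aliquots from wells with no growth spotted onto tryptic soy agar and incubated at 37 °C for at least 18 hours. MBC taken as the lowest concentration giving 99.9% inhibition of bacterial growth.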

Staphylococcus aureus [19] = test: Inhibition of UPPS/UPPP in vancomycin-resistant Staphylococcus aureus VRS10 assessed as potentiation of vancomycin-induced antibacterial activity by measuring fold reduction in vancomycin MIC at 0.5 times MIC preincubated for 30 mins followed by vancomycin addition measured after 20 to 22 hrs by broth microdilution assay relative to control
In short: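 VRS10 suspension pre-exposed to compound at ½ × MIC for 30 min at room temperature. […] Incubation at 37 °C for 20–22 h before the MIC was read; untreated bacteria served as control.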

Staphylococcus aureus [20] = test: Bactericidal activity against methicillin-resistant Staphylococcus aureus NRS123 (USA400) at 4 times MIC after 24 hrs by time kill assay; format: functional, organism-based
Staphylococcus aureus [21] = test: Bactericidal activity against methicillin-resistant Staphylococcus aureus NRS119 up to 18 hrs by broth microdilution assay; format: functional; conditions: NRS119, 18 h, read-out: MBC99.9
[22] = Apparent permeability from basolateral to apical side in human Caco2 cells at 10 uM after 60 mins by LC-MS/MS analysis; format: ADME, cell-based; conditions: caco-2, 1 h
Rattus norvegicus = test: Volume of distribution at steady state in Sprague-Dawley rat at 2 uM administered as single iv bolus dose by LC-MS/MS analysis; format: ADME, organism-based; conditions: in vivo
In short: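 Male naïve Sprague-Dawley rats (three animals) received an IV bolus of a 2 μM solution. EDTA-K2 blood was sampled over 12 h post dose. Plasma was protein-precipitated with acetonitrile and quantified by LC/MS/MS. Parameters came from two-compartmental pharmacokinetic analysis.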

In the case of `C/C(=N\NC(=N)N)c1sc(-c2ccc(C#CC3CC3)cc2)nc1C`, the Activity (Staphylococcus aureus [1]) is reported as 90%, the Activity (Mus musculus) is reported as “Non-Toxic” and the EC50 [2] is reported as 28 µM. For the same molecule, the Ratio (Staphylococcus aureus [3]) was “<=3”, the EC50 [4] was 24 µM and the Ratio (Staphylococcus aureus [5]) was >100. For the same molecule, the t1/2 [6] was 4.87 h, the selectivity ratio [7] was 7 to 31 and the MBC (Staphylococcus aureus [8]) was 2 µg/mL (≈ 5.93 µM). For the same molecule, the Activity (Staphylococcus aureus [9]) was 77%, the MBC (Staphylococcus aureus [10]) was 2 µg/mL (≈ 5.93 µM) and the Activity (HRT-18 cell line) was “Non-Toxic”. The Ratio [11] was 69, the Ratio (Staphylococcus aureus [12]) was “<=3” and the MBC (Staphylococcus aureus [13]) was 4 µg/mL (≈ 11.9 µM). The Ratio (Staphylococcus aureus [14]) was 8, the Ratio (Staphylococcus aureus [15]) was “<=3” and the Ratio (Staphylococcus aureus [16]) was “<=3”. For the same molecule, the Ratio (Staphylococcus aureus [17]) was >100, the MBC (Staphylococcus aureus [18]) was 2 µg/mL (≈ 5.93 µM) and the fold change (FC) (Staphylococcus aureus [19]) was 512. For the same molecule, the Activity (Staphylococcus aureus [20]) was “Active”, the MBC (Staphylococcus aureus [21]) was 2 µg/mL (≈ 5.93 µM) and the Papp [22] was 0.35 ×10⁻⁶ cm/s. The Vdss (Rattus norvegicus) was 5.51 L.
